What was measured:
[1] = Toxicity against human cervical tissue explants after 24 hrs by MTT assay
Outline: (§1)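 Ectocervical tissue explants, uninfected, exposed to drug for 2 or 24 h at 37°C. Viability by MTT dye reduction per milligram tissue, read right after exposure or after overnight culture following the 2-h exposure, as percent of unexposed controls. Four donors, each condition in triplicate; CC50 by nonlinear regression.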

[2] = Toxicity against human cervical tissue explants after 2 hrs by MTT assay; outline: as §1
[3] = system: Human immunodeficiency virus 1; assay: Antiviral activity against HIV-1 subtype B V022807 infected in human MT4 cells assessed as inhibition of viral replication relative to HIV-1 3B; assay type: functional
Outline: (§2)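 Recombinant clinical HIV-1 isolates (200 TCID50/well) were tested in MT-4 cells (3 x 10^4/well) over 3–5 days, with an MTT viability read-out. IC50 was fitted by nonlinear regression. Fold change is the isolate IC50 divided by the HIV-1IIIB IC50, tested in parallel.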

[4] = system: Human immunodeficiency virus 1; assay: Antiviral activity against HIV-1 subtype H V029523 harboring NNRTI K101Q and V179I mutant infected in human MT4 cells assessed as inhibition of viral replication relative to HIV-1 3B; assay type: functional
Outline: (§3)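 MT-4 cells (3 x 10^4/well) infected with site-directed mutants or recombinant clinical isolates (200 TCID50/well) with drug, cultured 3 to 5 days. Viability read by MTT colorimetric antivirogram assay. IC50 by nonlinear regression; fold change = IC50 for the test isolate / IC50 for wild-type HIV-1 IIIB tested in parallel (mean or median).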

[5] = system: Human immunodeficiency virus 1; assay: Antiviral activity against HIV-1 subtype H V022828 harboring NNRTI K101Q and V179I mutant infected in human MT4 cells assessed as inhibition of viral replication relative to HIV-1 3B; assay type: functional; outline: as §3
[6] = system: Human immunodeficiency virus 1; assay: Antiviral activity against HIV-1 subtype B V022812 harboring NNRTI V179I mutant infected in human MT4 cells assessed as inhibition of viral replication relative to HIV-1 3B; assay type: functional; outline: as §3
[7] = system: Human immunodeficiency virus 1; assay: Antiviral activity against HIV-1 subtype B V022814 infected in human MT4 cells assessed as inhibition of viral replication relative to HIV-1 3B; assay type: functional; outline: as §3
[8] = system: Human immunodeficiency virus 1; assay: Antiviral activity against HIV-1 SM058 harboring NNTRI 227L and 106A mutant infected in human MT4 cells assessed as inhibition of viral replication relative to HIV-1 3B; assay type: functional; outline: as §3
[9] = system: Human immunodeficiency virus 1; assay: Antiviral activity against HIV-1 subtype C V022816 infected in human MT4 cells assessed as inhibition of viral replication relative to HIV-1 3B; assay type: functional; outline: as §2
[10] = system: Human immunodeficiency virus 1; assay: Antiviral activity against HIV-1 SM051 harboring NNTRI 100I and 103N mutant infected in human MT4 cells assessed as inhibition of viral replication relative to HIV-1 3B; assay type: functional; outline: as §3
[11] = system: Human immunodeficiency virus 1; assay: Antiviral activity against HIV-1 SM030 harboring NNTRI 100I mutant infected in human MT4 cells assessed as inhibition of viral replication relative to HIV-1 3B; assay type: functional; outline: as §3
[12] = system: Human immunodeficiency virus 1; assay: Antiviral activity against HIV-1 subtype D V022832 infected in human MT4 cells assessed as inhibition of viral replication relative to HIV-1 3B; assay type: functional; outline: as §3
[13] = system: Human immunodeficiency virus 1; assay: Antiviral activity against HIV-1 subtype CRF05_DF V022824 harboring NNRTI V106I mutant infected in human MT4 cells assessed as inhibition of viral replication relative to HIV-1 3B; assay type: functional; outline: as §3
[14] = system: Human immunodeficiency virus 1; assay: Antiviral activity against HIV-1 subtype CRF05_DF V022833 harboring NNRTI V179I mutant infected in human MT4 cells assessed as inhibition of viral replication relative to HIV-1 3B; assay type: functional; outline: as §3
[15] = system: Human immunodeficiency virus 1; assay: Antiviral activity against HIV-1 subtype B V022809 infected in human MT4 cells assessed as inhibition of viral replication relative to HIV-1 3B; assay type: functional; outline: as §3
[16] = system: Human immunodeficiency virus 1; assay: Antiviral activity against HIV-1 SM026 harboring NNTRI 103N and 181C mutant infected in human MT4 cells assessed as inhibition of viral replication relative to HIV-1 3B; assay type: functional; outline: as §3
[17] = system: Human immunodeficiency virus 1; assay: Antiviral activity against HIV-1 SM002 harboring NNTRI 181C mutant infected in human MT4 cells assessed as inhibition of viral replication relative to HIV-1 3B; assay type: functional; outline: as §3
[18] = system: Human immunodeficiency virus 1; assay: Antiviral activity against HIV-1 subtype D V022819 infected in human MT4 cells assessed as inhibition of viral replication relative to HIV-1 3B; assay type: functional; outline: as §3
[19] = system: Human immunodeficiency virus 1; assay: Antiviral activity against HIV-1 subtype B V022815 infected in human MT4 cells assessed as inhibition of viral replication relative to HIV-1 3B; assay type: functional; outline: as §2
[20] = system: Human immunodeficiency virus 1; assay: Antiviral activity against HIV-1 subtype CRF01_AE V029521 infected in human MT4 cells assessed as inhibition of viral replication relative to HIV-1 3B; assay type: functional; outline: as §2
[21] = system: Human immunodeficiency virus 1; assay: Antiviral activity against HIV-1 SM052 harboring NNTRI 101E and 103N mutant infected in human MT4 cells assessed as inhibition of viral replication relative to HIV-1 3B; assay type: functional; outline: as §3
[22] = system: Human immunodeficiency virus 1; assay: Antiviral activity against HIV-1 subtype D V022818 infected in human MT4 cells assessed as inhibition of viral replication relative to HIV-1 3B; assay type: functional; outline: as §3
[23] = system: Human immunodeficiency virus 1; assay: Antiviral activity against HIV-1 subtype CRF01_AE V029525 infected in human MT4 cells assessed as inhibition of viral replication relative to HIV-1 3B; assay type: functional; outline: as §2
[24] = system: Human immunodeficiency virus 1; assay: Antiviral activity against HIV-1 subtype C V022829 infected in human MT4 cells assessed as inhibition of viral replication relative to HIV-1 3B; assay type: functional; outline: as §3
[25] = system: Human immunodeficiency virus 1; assay: Antiviral activity against HIV-1 subtype H V022827 harboring NNRTI V179I mutant infected in human MT4 cells assessed as inhibition of viral replication relative to HIV-1 3B; assay type: functional; outline: as §3
[26] = system: Human immunodeficiency virus 1; assay: Antiviral activity against HIV-1 subtype O V029524 harboring NNRTI A98G, V179E and Y181C mutant infected in human MT4 cells assessed as inhibition of viral replication relative to HIV-1 3B; assay type: functional; outline: as §3
[27] = system: Human immunodeficiency virus 1; assay: Antiviral activity against HIV-1 subtype CRF02_AG V022808 infected in human MT4 cells assessed as inhibition of viral replication relative to HIV-1 3B; assay type: functional; outline: as §3
[28] = system: Human immunodeficiency virus 1; assay: Antiviral activity against HIV-1 subtype CRF02_AG V022830 infected in human MT4 cells assessed as inhibition of viral replication relative to HIV-1 3B; assay type: functional; outline: as §3
[29] = system: Human immunodeficiency virus 1; assay: Antiviral activity against HIV-1 subtype B V022813 infected in human MT4 cells assessed as inhibition of viral replication relative to HIV-1 3B; assay type: functional; outline: as §3
[30] = system: Human immunodeficiency virus 1; assay: Antiviral activity against HIV-1 SM012 harboring NNTRI 108I mutant infected in human MT4 cells assessed as inhibition of viral replication relative to HIV-1 3B; assay type: functional; outline: as §3
[31] = system: Human immunodeficiency virus 1; assay: Antiviral activity against HIV-1 subtype CRF02_AG V022825 infected in human MT4 cells assessed as inhibition of viral replication relative to HIV-1 3B; assay type: functional; outline: as §3
[32] = system: Human immunodeficiency virus 1; assay: Antiviral activity against HIV-1 SM034 harboring NNTRI 188L mutant infected in human MT4 cells assessed as inhibition of viral replication relative to HIV-1 3B; assay type: functional; outline: as §3
[33] = system: Human immunodeficiency virus 1; assay: Antiviral activity against HIV-1 subtype B V022810 harboring NNRTI A98S andK101R mutant infected in human MT4 cells assessed as inhibition of viral replication relative to HIV-1 3B; assay type: functional; outline: as §3
[34] = system: Human immunodeficiency virus 1; assay: Antiviral activity against HIV-1 subtype CRF05_DF V022823 infected in human MT4 cells assessed as inhibition of viral replication relative to HIV-1 3B; assay type: functional; outline: as §3
[35] = system: Human immunodeficiency virus 1; assay: Antiviral activity against HIV-1 subtype CRF02_AG V022826 infected in human MT4 cells assessed as inhibition of viral replication relative to HIV-1 3B; assay type: functional; outline: as §3
[36] = system: Human immunodeficiency virus 1; assay: Antiviral activity against HIV-1 subtype C V022831 infected in human MT4 cells assessed as inhibition of viral replication relative to HIV-1 3B; assay type: functional; outline: as §3
[37] = system: Human immunodeficiency virus 1; assay: Antiviral activity against HIV-1 SM024 harboring NNTRI 190A mutant infected in human MT4 cells assessed as inhibition of viral replication relative to HIV-1 3B; assay type: functional; outline: as §3
[38] = system: Human immunodeficiency virus 1; assay: Antiviral activity against HIV-1 subtype CRF01_AE V022821 infected in human MT4 cells assessed as inhibition of viral replication relative to HIV-1 3B; assay type: functional; outline: as §2
[39] = system: Human immunodeficiency virus 1; assay: Antiviral activity against HIV-1 subtype F V029522 infected in human MT4 cells assessed as inhibition of viral replication relative to HIV-1 3B; assay type: functional; outline: as §3
[40] = system: Human immunodeficiency virus 1; assay: Antiviral activity against HIV-1 subtype CRF01_AE V022822 infected in human MT4 cells assessed as inhibition of viral replication relative to HIV-1 3B; assay type: functional; outline: as §3
[41] = system: Human immunodeficiency virus 1; assay: Antiviral activity against HIV-1 subtype CRF01_AE V022820 infected in human MT4 cells assessed as inhibition of viral replication relative to HIV-1 3B; assay type: functional; outline: as §3
[42] = system: Human immunodeficiency virus 1; assay: Antiviral activity against HIV-1 SM007 harboring NNTRI 103N mutant infected in human MT4 cells assessed as inhibition of viral replication relative to HIV-1 3B; assay type: functional; outline: as §3
[43] = system: Human immunodeficiency virus 1; assay: Antiviral activity against HIV-1 subtype B V022811 infected in human MT4 cells assessed as inhibition of viral replication relative to HIV-1 3B; assay type: functional; outline: as §2

SMILES: CCCCCCCCCc1ccc(OCCOCCOCCOCCOCCOCCOCCOCCOCCO)cc1 [NONOXYNOL 9]
- CC50 [1]: 0.003%
- CC50 [2]: 0.07%

SMILES: Cc1ccnc2c1NC(=O)c1cccnc1N2C1CC1 [NEVIRAPINE]
- Ratio IC50 [3]: 3.4
- Ratio IC50 [4]: 1.4
- Ratio IC50 [5]: 1.1
- Ratio IC50 [6]: 0.8
- Ratio IC50 [7]: 2.4
- Ratio IC50 [8]: 22
- Ratio IC50 [9]: 3.8
- Ratio IC50 [10]: 22
- Ratio IC50 [11]: 5
- Ratio IC50 [12]: 0.9
- Ratio IC50 [13]: 3.1
- Ratio IC50 [14]: 1.7
- Ratio IC50 [15]: 5
- Ratio IC50 [16]: 222
- Ratio IC50 [17]: 222
- Ratio IC50 [18]: 1
- Ratio IC50 [19]: 1
- Ratio IC50 [20]: 1.4
- Ratio IC50 [21]: 22
- Ratio IC50 [22]: 0.5
- Ratio IC50 [23]: 7
- Ratio IC50 [24]: 0.6
- Ratio IC50 [25]: 0.4
- Ratio IC50 [26]: 89
- Ratio IC50 [27]: 0.8
- Ratio IC50 [28]: 1.3
- Ratio IC50 [29]: 1
- Ratio IC50 [30]: 1
- Ratio IC50 [31]: 0.7
- Ratio IC50 [32]: 222
- Ratio IC50 [33]: 1.7
- Ratio IC50 [34]: 0.9
- Ratio IC50 [35]: 0.4
- Ratio IC50 [36]: 0.9
- Ratio IC50 [37]: 96
- Ratio IC50 [38]: 1.2
- Ratio IC50 [39]: 2.1
- Ratio IC50 [40]: 0.8
- Ratio IC50 [41]: 1.3
- Ratio IC50 [42]: 22
- Ratio IC50 [43]: 3.4

SMILES: CC(C)Nc1cccnc1N1CCN(C(=O)c2cc3cc(NS(C)(=O)=O)ccc3[nH]2)CC1 [DELAVIRDINE]
- Ratio IC50 [3]: 3.6
- Ratio IC50 [4]: 2.6
- Ratio IC50 [5]: 2
- Ratio IC50 [6]: 6
- Ratio IC50 [7]: 1.9
- Ratio IC50 [8]: 10
- Ratio IC50 [9]: 5.3
- Ratio IC50 [10]: 621
- Ratio IC50 [11]: 215
- Ratio IC50 [12]: 1.1
- Ratio IC50 [13]: 1.3
- Ratio IC50 [14]: 0.6
- Ratio IC50 [15]: 2.6
- Ratio IC50 [16]: 621
- Ratio IC50 [17]: 83
- Ratio IC50 [18]: 2.3
- Ratio IC50 [19]: 4.9
- Ratio IC50 [20]: 4.4
- Ratio IC50 [21]: 90
- Ratio IC50 [22]: 0.9
- Ratio IC50 [23]: 20
- Ratio IC50 [24]: 2.7
- Ratio IC50 [25]: 0.3
- Ratio IC50 [26]: 140
- Ratio IC50 [27]: 0.6
- Ratio IC50 [28]: 0.9
- Ratio IC50 [29]: 0.7
- Ratio IC50 [30]: 2
- Ratio IC50 [31]: 1.9
- Ratio IC50 [32]: 12
- Ratio IC50 [33]: 2.7
- Ratio IC50 [34]: 0.6
- Ratio IC50 [35]: 1.3
- Ratio IC50 [36]: 2.6
- Ratio IC50 [37]: 2
- Ratio IC50 [38]: 2.3
- Ratio IC50 [40]: 2.7
- Ratio IC50 [42]: 105
- Ratio IC50 [43]: 3.7

From ChEMBL document CHEMBL1671644, “Inhibition of human immunodeficiency virus type 1 infection by the candidate microbicide dapivirine, a nonnucleoside reverse transcriptase inhibitor” (Antimicrob Agents Chemother, 2009)
